The source of these data is ChEMBL document CHEMBL3414514, “Synthesis and pharmacological evaluation of novel bisindole derivatives bearing oximes moiety: identification of novel proapoptotic agents” (Eur J Med Chem, 2015).

One assay relates to HepG2. As to the kind of experiment: Cytotoxicity against human HepG2 cells after 2 days by MTT assay. Type of assay: functional, cell-based. As to conditions: HepG2, 48 h. The method in brief:
(§1)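 Cells grown in medium with 10% heat-inactivated FBS at 37 C under 5% CO2. Compounds dissolved in medium with 1% DMSO; controls received 1% DMSO. After 2 days, MTT (10 mg/mL) added for 4 h, formazan dissolved in DMSO and absorbance read at 570/630 nm. Survival taken relative to negative control; IC50 by Bliss method (n = 5), at least three independent experiments.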
For orientation: Formazan colour is commonly taken as a measure of viable cells.

Assay [1] can be described thus: Cytotoxicity against human SKOV3 cells after 2 days by MTT assay. The format is functional, cell-based. The conditions noted are these: SK-OV-3, 48 h. In outline:
as §1

The next assay relates to HUVEC. As to the kind of experiment: Cytotoxicity against human HUVEC cells after 2 days by MTT assay. The format is cell-based. As to conditions: 48 h. The method in brief:
as §1

The next assay deals with A549. As to the kind of experiment: Cytotoxicity against human A549 cells after 2 days by MTT assay. Type of assay: functional, cell-based. The conditions noted are these: A549, 48 h. The method in brief: as §1
The test system of a further assay is MGC-803. As to the kind of experiment: Cytotoxicity against human MGC803 cells after 2 days by MTT assay. The format is functional, cell-based. As to conditions: MGC-803, 48 h. In outline:
as §1

A short description of assay [2]: Cytotoxicity against human SPCA2 cells after 2 days by MTT assay. Type of assay: functional, cell-based. The conditions noted are these: SPCA2, 48 h. In outline:
as §1

For a further assay, the system named is NCI-H460. As to the kind of experiment: Cytotoxicity against human NCI-H460 cells after 2 days by MTT assay. The conditions noted are these: NCI-H460, 48 h. The format is functional, cell-based. The method in brief: as §1
The nature of assay [3]: Cytotoxicity against human T24 cells after 2 days by MTT assay. The conditions noted are these: T-24, 48 h. The format is functional, cell-based. In outline: as §1

By IC50 is commonly meant the point on the concentration scale where inhibition reaches its midpoint. Read a low IC50 as greater potency in that assay. Regarding `COc1ccc2c(c1)/C(=N\OCc1ccc(F)cc1Cl)C(c1c[nH]c3ccc(OC)cc13)=N2`, the IC50 in the assay on HepG2 is 24.1 µM; in assay [1], 12.2 µM; in the assay on HUVEC it was more than 100 µM; with A549 it was 19.1 µM; in the assay with MGC-803 it was 16.1 µM; in assay [2], 11.1 µM. The IC50 in the assay on NCI-H460 is 13 µM; in assay [3] it was 12.4 µM.
As for `Cc1cccc2c1N=C(c1c[nH]c3c(C)cccc13)/C2=N/OCc1cccc(Cl)c1`, the half-inhibitory concentration (IC50) with HepG2 is 22.8 µM; in assay [1] it was 26.5 µM; with HUVEC, more than 100 µM; with A549, 31.9 µM; in the assay on MGC-803, 26.4 µM; in assay [2], 18.2 µM. Further, the IC50 in the assay on NCI-H460 is 23.1 µM; in assay [3] it was 17.6 µM.
Regarding `Nc1ccc2c(c1)/C(=N\O)C(c1c[nH]c3ccc(N)cc13)=N2`, the IC50 in the assay on HepG2 is 18.5 µM; in assay [1], 17.5 µM; in the assay with HUVEC, more than 100 µM; with A549, 14.8 µM; with MGC-803, 13.2 µM; in assay [2], 16.7 µM. The values for the IC50 (in the assay on NCI-H460; in assay [3]) were 20.2 µM and 9.38 µM, respectively.
Take `Cc1ccc(CO/N=C2/C(c3c[nH]c4ccc(F)cc34)=Nc3ccc(F)cc32)cc1`: the IC50 is 19.6 µM in the assay on HepG2; 11.3 µM in assay [1]; more than 100 µM in the assay with HUVEC; 13.6 µM with A549; 20.8 µM in the assay on MGC-803; 11 µM in assay [2]. Besides, the 50% inhibitory concentration (IC50) with NCI-H460 stood at 12 µM; in assay [3], 20 µM.
In the case of `FC(F)(F)c1ccc(CO/N=C2/C(c3c[nH]c4ccccc34)=Nc3ccccc32)cc1`, the IC50 in the assay with HepG2 is 22.3 µM; in assay [1], 24.2 µM; with HUVEC, more than 100 µM; in the assay on A549, 21.9 µM; in the assay on MGC-803, 30.6 µM; in assay [2] it was 21.2 µM. The IC50 was 24.1 µM with NCI-H460 and 18.9 µM in assay [3].
As for `COC(=O)c1ccc2c(c1)/C(=N\O)C(c1c[nH]c3ccc(C(=O)OC)cc13)=N2`, the IC50 in the assay with HepG2 was 15.3 µM; in assay [1], 15.6 µM; with HUVEC, more than 100 µM; in the assay on A549 it was 20.5 µM; with MGC-803, 22.4 µM; in assay [2] it was 14.9 µM. The IC50 in the assay on NCI-H460 stood at 14 µM; in assay [3], 11.5 µM.
As for `c1ccc(CO/N=C2/C(c3c[nH]c4ccccc34)=Nc3ccccc32)cc1`, the IC50 with HepG2 is 19.5 µM; in assay [1], 16.9 µM; with HUVEC it was more than 100 µM; with A549, 19.3 µM; in the assay with MGC-803 it was 15.4 µM; in assay [2], 21.4 µM. Moreover, the results for the half-maximal inhibitory concentration (IC50) (in the assay with NCI-H460; in assay [3]) were 22 µM and 12.2 µM, respectively.
Turning to `O/N=C1/C(c2c[nH]c3ccc(OCc4ccccc4)cc23)=Nc2ccc(OCc3ccccc3)cc21`, the IC50 with HepG2 is 19 µM; in assay [1], 17.6 µM; with HUVEC, more than 100 µM; with A549 it was 19.5 µM; with MGC-803, 14.5 µM; in assay [2], 12 µM. Moreover, the values for the IC50 (in the assay with NCI-H460; in assay [3]) were 16.6 µM and 11.8 µM, respectively.
Take `O/N=C1/C(c2c[nH]c3cc(F)ccc23)=Nc2cc(F)ccc21`: the IC50 with HepG2 was 13.8 µM; in assay [1] it was 16.4 µM; in the assay with HUVEC it was more than 100 µM; in the assay with A549, 21.3 µM; in the assay with MGC-803, 22.1 µM; in assay [2] it was 10 µM. Besides, the concentration for half-maximal inhibition (IC50) worked out at 22.2 µM in the assay on NCI-H460 and 11.7 µM in assay [3].
